OXTR ag: human OXTR agonism | P30559 | CHO-OTR cells, Fluo-8 calcium fluorescence; normalized: DMSO 0%, oxytocin 100% | activation, % at 3 µM | actives 0.32% (n = 320,000) | AID 2435;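 active = activation above the mean of all tested compounds plus 3 SD, cutoff set per screening run, cut at about 20% in these data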;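 note: peak over basal fluorescence ratio from a 100 s FLIPR kinetic read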
V1R ag counter: activates human V1a receptor in oxytocin agonist counter-screen; P37288; CHO-V1R cells, Fluo-8 calcium fluorescence, agonist mode; 0% DMSO, 100% 3 nM vasopressin; activation, % at 3 µM; actives 0.25% (n = 320,000);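 active = activation above the mean activation of all tested compounds plus 3 SD, per screening run, cut at about 20% in these data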;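 note: signal is peak over basal fluorescence ratio across a 100 second FLIPR read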
Target sequence (P37288 whole entry, looked up): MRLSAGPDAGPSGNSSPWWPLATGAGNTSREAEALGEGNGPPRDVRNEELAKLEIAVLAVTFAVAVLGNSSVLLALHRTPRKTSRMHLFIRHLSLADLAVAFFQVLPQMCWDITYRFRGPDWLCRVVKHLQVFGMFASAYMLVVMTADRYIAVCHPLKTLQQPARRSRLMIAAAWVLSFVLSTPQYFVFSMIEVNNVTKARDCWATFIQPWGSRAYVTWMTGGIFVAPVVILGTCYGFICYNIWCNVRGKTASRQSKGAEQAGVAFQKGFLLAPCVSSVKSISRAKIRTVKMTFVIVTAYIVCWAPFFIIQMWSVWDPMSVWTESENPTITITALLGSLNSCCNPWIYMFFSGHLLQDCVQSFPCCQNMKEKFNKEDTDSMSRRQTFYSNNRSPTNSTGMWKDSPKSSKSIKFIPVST
TRPN1 ag: agonists of zebrafish TRPN1 channel | actives 0.18% (n = 220,000) | HEK293 zebrafish TRPN1-YFP, Fluo-8 calcium fluorescence; 100% = response to 87 µM carbachol | activation, % at 3 µM;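 active = activation above its plate's cutoff, the mean activation of test wells on that plate plus 3 SD, cut at about 19% in these data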;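 note: 0% = DMSO alone and 100% = 87 µM carbachol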
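Material – zebrafish TRPN1-YFP in HEK293 cells · Doses – 3 µM single point · Schedule – dye 1 h 37 °C plus 30 min RT · Signal – Fluo-8 calcium fluorescence, excitation 470-495 nm, emission 515-575 nm · Read-out – % activation versus carbachol response · Control set – carbachol high, DMSO low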
TRPML3 agonist: agonists of human TRPML3 channel; Q8TDD5; HEK293 TRPML3-YFP, Fluo-8 calcium fluorescence; 100% = the carbachol control signal; activation, % at 3 µM; actives 0.29% (n = 220,000); AID 1448;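 active = activation above its plate's cutoff, the mean activation of the plate's test wells plus 3 SD, cut at about 12% in these data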;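 note: 0% = DMSO only wells and 100% = carbachol wells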
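Material: TRPML3-YFP stable HEK293 cells | Dosing: One concentration, 3 µM nominal, 0.3% DMSO | Timing: 125 s total fluorescence read per well | Technique: Fluo-8 calcium dye fluorescence, ex 470-495, em 515-575 nm | Measure: Percent activation from peak-to-basal fluorescence ratio, scaled between DMSO and carbachol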
OXTR potentiate: human OXTR potentiation; AID 2445; CHO-OTR cells, Fluo-8 calcium fluorescence, potentiator mode; 0% = oxytocin EC15, 100% = EC100; activation, % at 3 µM; P30559; actives 0.061% (n = 320,000);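 active = activation above that plate's cutoff, the mean activation of tested compounds plus 3 SD, cut at about 6.6% in these data, passing the limit was not always enough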;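 note: 100% uses oxytocin at 75 nM as the full agonist control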
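Assay system: CHO cell line stably expressing human OTR. Reagent: EC15 oxytocin agonist. Dosing: single dose, 3.0 µM nominal final compound concentration. Timing: compound 6 min at room temperature before oxytocin, 100 s read. Signal: kinetic Fluo-8 calcium fluorescence. Controls: oxytocin EC15 low and EC100 high.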
* marks the source's active call; other numbers are inactive results; nt = no result shown. Most compounds without a hit are left out; they make up all but 0.58% or so of the library.

SMILES | OXTR ag | V1R ag counter | TRPN1 ag | TRPML3 agonist | OXTR potentiate
COc1cc(C(=O)NNC(=S)NC(=O)c2ccc3c(c2)OCO3)cc(OC)c1OC | 8 | 0 | 0 | 0 | -5
CN(CC(=O)Nc1cccc(F)c1)C(=O)c1ccncc1 | 0 | 2 | nt | nt | -4
N#C/C(=C/c1ccccc1)C(=O)NCc1ccccc1 | -2 | -1 | 0 | 1 | -2
Cc1ccc(S(=O)(=O)/N=C2/NC(=O)/C(=C/c3cc([N+](=O)[O-])ccc3O)S2)cc1 | 26* | 34* | nt | nt | -13
CCCCn1cnc2c(c1=O)c1nc3ccccc3nc1n2Cc1ccc2c(c1)OCO2 | 0 | 1 | 1 | 1 | 5
COc1ccc(-c2cnnn2-c2ccc([N+](=O)[O-])cc2)cc1 | 0 | 2 | nt | nt | -2
Cn1cc(C2=C(c3ccc(Cl)cc3Cl)C(=O)NC2=O)c2ccccc21 | 29* | 31* | nt | nt | -11
CCOc1ccc(S(=O)(=O)Nc2ccc(C(=O)NCc3ccncc3)cc2)cc1 | 2 | 1 | nt | nt | 0
Cc1cc(C)cc(NC(=O)c2nnn(Cc3cc(C)ccc3C)c2N)c1 | 35* | 42* | 16 | 11 | -27
CCOC(=O)N1CCN(C(=O)Cn2ncn3nc(-c4cccs4)cc3c2=O)CC1 | -1 | 0 | 0 | 0 | -4
Cc1onc(-c2ccccc2)c1C(=O)NC(=S)NNC(=O)c1ccccc1O | 65* | 68* | 81* | 55* | -14
O=C(C[C@H]1C/C=C\C[C@H](Cc2ccc(F)cc2)C(=O)O[C@@H](c2ccccc2)CNC1=O)N[C@H](CO)Cc1ccccc1 | 45* | 60* | nt | nt | -8
Cc1ccc(C(=O)NNC(=S)NC(=O)c2ccc(Cl)cc2Cl)cc1 | 101* | 117* | 70* | 43* | -14
CC(C)CCNC(=S)Nc1ccc([N+](=O)[O-])cc1 | 8 | 6 | 24* | 13* | -7
CCN(CC)c1ccc(C2Nc3cccc4cccc(c34)N2)c(O)c1 | 32* | 1 | 0 | -1 | 1
CCOC(=O)CN1C(=O)S/C(=C/C=C/c2ccc(N(C)C)cc2)C1=O | 26* | 28* | 6 | 6 | -17
CCOc1cccc(-c2c(C(=O)N/N=C(\C)c3cccs3)nnn2-c2nonc2N)c1 | 36* | 36* | nt | nt | -11
CCOC(=O)C(Oc1ccc(=O)n(-c2ccccc2)n1)C(C)=O (configuration not stated) | 1 | 1 | 0 | 0 | -10
COc1ccc(S(=O)(=O)Nc2ccc(S(=O)(=O)N3CCCCC3)cc2)cc1 | 21* | 24* | 0 | 0 | -26
CCOc1nc(C)cc(C)c1S(=O)(=O)c1cccc(C)c1 | -2 | -1 | -2 | 0 | -2
CCOCc1nnc(NC(=O)C2c3ccccc3Oc3ccccc32)s1 | 30* | 22* | 16 | 7 | -11
Cc1ccccc1C(=O)NNC(=S)NC(=O)c1ccccc1 | 53* | 40* | 9 | 8 | -9
CCOC(=O)C1=NN(C(=O)c2ccc(C)cc2)C(O)(c2ccc(Cl)cc2)C1 (configuration not stated) | 37* | 32* | 25* | 18* | -20
O=C(c1ccc(NC(=S)NCc2ccc(Cl)cc2)cc1)N1CCCCC1 | 21* | 21* | 2 | 1 | -12
C=C(C)CN(CC)C(=O)COc1ccc(S(=O)(=O)Nc2ccc(OC)cc2)cc1 | 29* | 24* | 11 | 4 | -22
SMILES | OXTR ag | V1R ag counter | TRPN1 ag | TRPML3 agonist | OXTR potentiate
COc1ccc(S(=O)(=O)N2CCN(C(=O)c3cc4c(s3)CCC4)CC2)cc1 | 10 | 2 | nt | nt | -10
CC(C)(Oc1ccc(Cl)cc1)C(=O)NC1CC1 | 0 | 2 | nt | nt | -3
COc1ccc2c(c1)CC(N1CCN(C)CC1)c1cc(OC)ccc1S2 (configuration not stated) | 34* | 25* | nt | nt | -21
CCN1C(=O)c2cccc3c(S(=O)(=O)Nc4ccccc4OC)ccc1c23 | 11 | 11 | 46* | 123* | -19
O=S(=O)([O-])CCC[n+]1c(/C=C\Nc2ccccc2)oc2ccc(-c3ccccc3)cc21 | nt | nt | 119* | 25* | nt
COc1ccc2c(n1)Sc1nc3ccccc3nc1N2 | 86* | 56* | 57* | 29* | -21
O=C(NNC(=S)NC(=O)c1ccc(Br)cc1)c1ccc([N+](=O)[O-])cc1 | 64* | 63* | nt | nt | -26
CCn1c(=O)c(C(=O)NNC(=O)c2ccccc2Cl)c(O)c2ccccc21 | 22* | 41* | nt | nt | -15
COc1cc(/C=C/C(=O)OCC(=O)Nc2ccc([N+](=O)[O-])cc2)ccc1O | 21* | 30* | 13 | 5 | -8
O=C(NCCCN1CCCCCC1)C1CC(=O)N(CCc2ccccc2)C1 (configuration not stated) | -1 | 0 | -1 | 0 | -5
COC(=O)c1ccc(NC(=S)NC(=O)c2cc(-c3ccccc3)nc3ccccc23)cc1 | 1 | 1 | 0 | 1 | -8
CCC(NS(=O)(=O)c1c(C)[nH]c(=O)[nH]c1=O)C12CC3CC(CC(C3)C1)C2 (configuration not stated) | -1 | 1 | 1 | 0 | -19
CN(C)c1ccc(/C=C2\SC(=S)N(Nc3ncc(C(F)(F)F)cc3Cl)C2=O)cc1 | 72* | 92* | 14 | 8 | -5
CCOC(=O)c1sc(NC(=O)c2ccc(Cl)s2)cc1C | 2 | 1 | 1 | 1 | -1
N#Cc1ccccc1OCC(=O)Nc1ccccc1C(=O)NC1CC1 | 1 | 0 | nt | nt | 2
COc1ccc(/C=C(/NC(=O)c2ccccc2)C(=O)N2CCCCC2)cc1OC | 7 | 2 | nt | nt | -6
CCOc1ccc(C(C(=O)NC2CCCC2)N(Cc2ccccc2)C(=O)c2nsc(Cl)c2Cl)cc1 (configuration not stated) | -1 | 2 | 0 | 1 | -7
COc1cc(/C=C/C(=O)OCC(=O)NCc2ccco2)ccc1O | 1 | 1 | nt | nt | -1
O=C(CS(=O)(=O)c1cn(Cc2ccc(F)cc2)c2ccccc12)N1CCCCC1 | 0 | 0 | -1 | 0 | -10
OC(c1cc(-c2ccc(C(F)(F)F)cc2)nc(C(F)(F)F)c1)C1CCCCN1 (configuration not stated) | 23* | 26* | 7 | 5 | -13
CC1(C)Cc2cccc(Oc3ccc(S(=O)(=O)N4CCCC4)cn3)c2O1 | -2 | -1 | -1 | 2 | -9
COC(=O)c1cc(NC(=S)NCc2ccc(Cl)cc2)cc(C(=O)OC)c1 | 17 | 14 | 12 | 2 | -10
Cc1cc(C)cc(NC(=O)CN2CCC(C(=O)c3ccccc3)CC2)c1 | -1 | -1 | nt | nt | 0
COc1cc(/C=N/N2C(=O)CSC2=S)cc(Br)c1O | nt | nt | 41* | 24* | nt

Bioassay records from PubChem BioAssay.
